Measurements published in PMC8052299 (Biochemical pharmacology, 2021).
Where two headings read alike, the source gives them in different places.

How the values were obtained:
HIV-1NL4.3 = test: HIV replication assay in PBMCs; type: cell-based; details: for HIV replication suppressed: day 6
[1] = Viability of uninfected PBMCs; type: cell-based, human; details: human, CC50, uninfected PBMCs, Viacount dye
J-Lat 9.2 cells = test: LRA-induced provirus expression; type: cell-based; details: for stimulation of GFP expression: J-Lat 9.2, data not shown; for GFP expression induced, % of cells: LRA only
J-Lat 10.6 cells [2] = test: LRA-induced provirus expression; type: cell-based
OM-10.1 cells = test: TNFα-induced provirus expression; type: cell-based; details: for EC50: 24 h, read-out: TNFα EC50, inhibition of provirus expression
How it was run: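 OM-10.1 cells seeded at 200,000 cells/well and co-treated with 1 ng/mL TNFα plus test compound or 0.1% DMSO for 24 h. Cells were fixed, permeabilized, stained for intracellular p24Gag (KC57-RD1) and scored on live-gated cells by flow cytometry. EC50s were derived after normalizing to TNFα-only controls.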

J-Lat 10.6 cells [3] = type: cell-based; details: for GFP expression 24 hours after washing, % of vehicle-treated control cells: washed, 24 h drug-free
CDK9/cyclin T1 = CDK9/cyclin T1 (Homo sapiens, UniProt P50750); test: CDK9 kinase activity assay; type: biochemical
[4] = tested on: Tat-dependent transactivation; test: Tat-transactivated mCherry expression in JurTat cells; type: cell-based; details: for effect on ratio of mCherry:Dendra fluorescence: up to 30 μM
How it was run: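 JurTat cells (Tat-Dendra plus HIV LTR-mCherry) were induced with 500 ng/mL doxycycline and seeded at 200,000 cells/well with test compound or 0.1% DMSO. After 24 h, Tat-Dendra and mCherry were measured by flow cytometry. Values are percent positive cells and mCherry:Dendra fluorescence ratio, expressed relative to 0.1% DMSO-treated cells.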

class I and II HDAC = test: Cellular HDAC activity assay; type: cell-based; details: for IC50: read-out: HDAC Inhibition IC50, Jurkat cells, 90 min, HDAC-Glo I/II
PBMCs = test: Viability of uninfected PBMCs; type: cell-based, human; details: 6 days; for CC50: Viacount dye; for toxicity: up to 30 μM
Jurkat cells = test: Jurkat cell viability, 24 h; type: cell-based; details: 30 μM
[5] = tested on: Tat-dependent transactivation; test: HIV Tat-induced GFP expression in CEM-GXR cells; type: cell-based, HIV-1
[6] = J-Lat 9.2, 24 h, read-out: Panobinostat EC50, inhibition of provirus expression
[7] = J-Lat 9.2, 24 h, read-out: Prostratin EC50, inhibition of provirus expression
[8] = J-Lat 9.2, 24 h, read-out: TNFα EC50, inhibition of provirus expression
[9] = J-Lat 10.6, 24 h, read-out: HMBA EC50, inhibition of provirus expression
[10] = J-Lat 10.6, 24 h, read-out: JQ1 EC50, inhibition of provirus expression
[11] = J-Lat 10.6, 24 h, read-out: TNFα EC50, inhibition of provirus expression
[12] = 15 μM, JurTat + 500 ng/mL Dox, 24 h

CDK9/cyclin T1, sequence (P50750 whole entry): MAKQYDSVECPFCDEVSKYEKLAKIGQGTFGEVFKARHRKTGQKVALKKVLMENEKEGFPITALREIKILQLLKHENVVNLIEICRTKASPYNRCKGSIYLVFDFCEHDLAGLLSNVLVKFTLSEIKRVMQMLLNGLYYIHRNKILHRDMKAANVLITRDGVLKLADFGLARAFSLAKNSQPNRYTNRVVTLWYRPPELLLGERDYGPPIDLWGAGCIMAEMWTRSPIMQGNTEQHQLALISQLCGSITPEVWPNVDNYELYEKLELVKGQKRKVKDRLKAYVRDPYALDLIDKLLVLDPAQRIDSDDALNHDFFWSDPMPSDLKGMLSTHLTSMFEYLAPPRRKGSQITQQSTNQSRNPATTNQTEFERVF
CDK9/cyclin T1, sequence (O60563 whole entry partner): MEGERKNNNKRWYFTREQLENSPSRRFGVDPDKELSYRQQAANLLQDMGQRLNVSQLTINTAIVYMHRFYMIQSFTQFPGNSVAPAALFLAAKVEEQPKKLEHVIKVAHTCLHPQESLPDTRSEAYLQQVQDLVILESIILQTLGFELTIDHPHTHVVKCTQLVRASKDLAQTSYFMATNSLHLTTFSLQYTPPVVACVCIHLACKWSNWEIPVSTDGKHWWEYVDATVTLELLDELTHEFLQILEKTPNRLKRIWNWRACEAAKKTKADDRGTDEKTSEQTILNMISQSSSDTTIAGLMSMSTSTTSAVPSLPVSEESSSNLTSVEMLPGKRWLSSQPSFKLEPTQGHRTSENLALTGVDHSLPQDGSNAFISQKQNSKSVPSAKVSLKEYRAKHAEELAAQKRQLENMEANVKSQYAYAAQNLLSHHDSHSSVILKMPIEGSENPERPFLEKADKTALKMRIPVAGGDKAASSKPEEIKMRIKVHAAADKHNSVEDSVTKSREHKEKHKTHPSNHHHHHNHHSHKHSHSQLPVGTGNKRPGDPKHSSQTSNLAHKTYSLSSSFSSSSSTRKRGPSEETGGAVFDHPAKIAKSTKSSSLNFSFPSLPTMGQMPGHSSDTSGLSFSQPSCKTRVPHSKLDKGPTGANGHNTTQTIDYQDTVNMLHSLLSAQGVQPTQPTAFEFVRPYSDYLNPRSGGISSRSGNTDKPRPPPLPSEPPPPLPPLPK

Molecule	CC50 at 6 days [1] [µM]	EC50 (J-Lat 9.2 cells; [6]) [µM]	EC50 (J-Lat 9.2 cells; [7]) [µM]	EC50 (J-Lat 9.2 cells; [8]) [µM]	EC50 (J-Lat 10.6 cells [2]; [9]) [µM]	EC50 (J-Lat 10.6 cells [2]; [10]) [µM]	EC50 (J-Lat 10.6 cells [2]; [11]) [µM]	EC50 (OM-10.1 cells) [µM]	GFP expression 24 hours after washing, % of vehicle-treated control cells (J-Lat 10.6 cells [3]; 10 μM for 21 days, J-Lat 10.6) [%]	IC50 (CDK9/cyclin T1) [µM]	HDAC activity inhibited (class I and II HDAC; 10 μM, Jurkat) [%]	IC50 (class I and II HDAC) [µM]	other results
O=c1cc(-c2ccc(O)cc2)oc2cc(O)cc(O)c12 [Apigenin, apigenin]	19.8 ± 6.5	4.1 ± 0.4	7.3 ± 1.1	5.6 ± 0.6	5.2 ± 0.8	7.2 ± 1.1	6.2 ± 0.3	4.1 ± 0.8	80.6 ± 80.5	0.21 ± 0.1	19.4 ± 5.4	47.2 ± 6.7	Selectivity Index (CC50/EC50) (HIV-1NL4.3): 4.0; Dendra, % of fluorescence in cells treated with only Dox ([4]; 15 μM, JurTat): 39.9%; mCherry, % of fluorescence in cells treated with only Dox ([4]; 15 μM, JurTat): 13.7%; residual mCherry fluorescence as % of residual Dendra fluorescence ([4]; 15 μM, JurTat): 34.3%; Dendra expression, % of cells [4, 12]: 17.4 ± 6.5%; mCherry expression, % of cells [4, 12]: 1.8 ± 0.7%; EC50, mCherry:Dendra fluorescence ratio ([4]; JurTat + 500 ng/mL Dox, 24 h): 14.5 ± 1.5 µM
COc1cc(F)ccc1-c1ncnc(Nc2cccc(C[S@](C)(=N)=O)c2)n1 [Atuveciclib, atuveciclib, reference compound]	24.7 ± 4.9	3.6 ± 0.8	1.8 ± 0.1	1.7 ± 0.2	1.8 ± 0.1	2.4 ± 0.2	4.3 ± 0.2	1.8 ± 0.09	53.0 ± 0.8	–	11.3 ± 12.9	> 90	CC50 (PBMCs): 24.4 ± 1.5 µM; viability reduced vs 0.1% DMSO (Jurkat cells): 61.3 ± 2.6%; GFP expression 11 days following wash-out (J-Lat 10.6 cells [3]; 10 μM for 21 days, J-Lat 10.6): returned to those of untreated controls; GFP expression before wash-out, % of untreated cells (J-Lat 10.6 cells [3]; 10 μM, 21 days, J-Lat 10.6): 3.4 ± 0.7%; spontaneous GFP production abolished (J-Lat 10.6 cells [3]; 10 μM, after 9 days, J-Lat 10.6): > 95%; duration of reinforced latency following withdrawal in vitro (J-Lat 10.6 cells [3]; J-Lat 10.6, after 21 days' treatment): 9 days; HDAC activity inhibited (class I and II HDAC; 90 μM, Jurkat): 29.7 ± 14.3%
O=c1cc(-c2ccccc2)oc2cc(O)cc(O)c12 [Chrysin, chrysin]	> 30	2.8 ± 0.4	4.3 ± 1.2	4 ± 0.4	6.7 ± 1.4	7.7 ± 1.5	6.3 ± 0.7	4.7 ± 0.3	70.9 ± 65.6	0.021 ± 0.01	37.9 ± 7.7	24 ± 4.8	Selectivity Index (CC50/EC50) (HIV-1NL4.3): > 3.3; toxicity (PBMCs): no toxicity was observed; provirus expression inhibited (J-Lat 9.2 cells; 3 μM, J-Lat 9.2, 10 ng/mL TNFα): 22.5 ± 24.9%; provirus expression inhibited (J-Lat 9.2 cells; 10 μM, J-Lat 9.2, 10 ng/mL TNFα): 88.3 ± 8.8%
CC(=O)NCCCCCCNC(C)=O [HMBA, reference compound]	–	–	–	–	–	–	–	–	–	–	–	–	stimulation of GFP expression (J-Lat 9.2 cells): did not stimulate GFP expression; GFP production, % of cells (J-Lat 10.6 cells [2]; J-Lat 10.6, 10 mM, LRA only): 34.6 ± 1.4%
Cc1sc2c(c1C)C(c1ccc(Cl)cc1)=N[C@@H](CC(=O)OC(C)(C)C)c1nnc(C)n1-2 [JQ1, reference compound]	–	–	–	–	–	–	–	–	–	–	–	–	stimulation of GFP expression (J-Lat 9.2 cells): did not stimulate GFP expression; GFP production, % of cells (J-Lat 10.6 cells [2]; J-Lat 10.6, 10 μM, LRA only): 35.9 ± 2.0%
O=c1cc(-c2ccc(O)c(O)c2)oc2cc(O[C@@H]3O[C@H](CO)[C@@H](O)[C@H](O)[C@H]3O)cc(O)c12 [L7G, luteolin-7-glucoside]	–	–	–	–	–	–	–	–	–	–	–	> 90	HIV replication suppressed (HIV-1NL4.3; 1 μM): 26.3 ± 24.8%; HIV replication suppressed (HIV-1NL4.3; 10 μM): 77.3 ± 32.7%; CC50 (PBMCs): 18.3 ± 2.5 µM; EC50 (J-Lat 9.2 cells; read-out: Panobinostat EC50, inhibition of provirus expression, J-Lat 9.2, 0.1 μM panobinostat, 24 h, GFP): 4.3 ± 0.4 µM; EC50 (J-Lat 9.2 cells; read-out: Prostratin EC50, inhibition of provirus expression, J-Lat 9.2, 10 μM prostratin, 24 h, GFP): 17.3 ± 2.2 µM; EC50 (J-Lat 9.2 cells; read-out: TNFα EC50, inhibition of provirus expression, J-Lat 9.2, 10 ng/mL TNFα, 24 h, GFP): 4.5 ± 0.6 µM; EC50 (J-Lat 10.6 cells [2]; read-out: HMBA EC50, inhibition of provirus expression, J-Lat 10.6, 10 mM HMBA, 24 h, GFP): 10.1 ± 3.5 µM; EC50 (J-Lat 10.6 cells [2]; read-out: JQ1 EC50, inhibition of provirus expression, J-Lat 10.6, 10 μM JQ1, 24 h, GFP): 16.4 ± 3.3 µM; EC50 (J-Lat 10.6 cells [2]; read-out: TNFα EC50, inhibition of provirus expression, J-Lat 10.6, 10 ng/mL TNFα, 24 h, GFP): 11.9 ± 0.5 µM; EC50 (OM-10.1 cells; OM-10.1, 1 ng/mL TNFα, p24Gag): 10.3 ± 1.2 µM; spontaneous latency reversal (J-Lat 10.6 cells [3]; 10 μM, 21 days, J-Lat 10.6): highly variable, but not inhibited; CDK9 IC50 fold higher than aglycone analogue luteolin (CDK9/cyclin T1): 96 fold; IC50 (CDK9/cyclin T1; read-out: CDK9 inhibition IC50, purified CDK9/cyclin T1, 10 μM ATP, ADP-Glo): 6.9 ± 3.9 µM; EC50 ([5]; read-out: Tat-dependent transactivation EC50, pCMV-Tat-transfected CEM-GXR cells, GFP, 24 h): > 30 µM; inhibition of Tat-induced GFP expression ([5]; up to 30 μM, CEM-GXR): unable to inhibit GFP expression; effect on ratio of mCherry:Dendra fluorescence ([4]; JurTat): neither naringenin nor L7G substantially affected the ratio
O=c1cc(-c2ccc(O)c(O)c2)oc2cc(O)cc(O)c12 [Luteolin, luteolin]	13.9 ± 5.9	6.8 ± 0.8	20.6 ± 2.6	7.6 ± 0.6	26.5 ± 5.8	15.4 ± 1.5	13.6 ± 0.8	10.3 ± 0.6	79.9 ± 26.6	0.072 ± 0.03	10.1 ± 1.6	> 90	Selectivity Index (CC50/EC50) (HIV-1NL4.3): 1.1; EC50, mCherry:Dendra fluorescence ratio ([4]; JurTat + 500 ng/mL Dox, 24 h): 9.5 ± 1.5 µM; HDAC activity inhibited (class I and II HDAC; 100 μM, Jurkat): 42.6 ± 9.5%
O=C1C[C@@H](c2ccc(O)cc2)Oc2cc(O)cc(O)c21 [Naringenin, naringenin, reference compound]	> 30	> 30	> 30	> 30	> 30	> 30	> 30	> 30	–	> 30	–	88.7 ± 32.1	antiviral activity (HIV-1NL4.3; up to 30 μM): no antiviral activity was observed; toxicity (PBMCs): No toxicity was observed; inhibition of LRA-induced provirus expression (J-Lat 10.6 cells [2]; J-Lat 10.6, TNFα, JQ1, HMBA): did not inhibit any LRA-induced provirus expression; inhibition of TNFα-induced provirus expression (OM-10.1 cells; OM-10.1, 1 ng/mL TNFα): no inhibition was observed; effect on ratio of mCherry:Dendra fluorescence ([4]; JurTat): neither naringenin nor L7G substantially affected the ratio
Cc1[nH]c2ccccc2c1CCNCc1ccc(/C=C/C(=O)NO)cc1 [panobinostat, reference compound]	–	–	–	–	–	–	–	–	–	–	–	–	GFP expression induced, % of cells (J-Lat 9.2 cells; J-Lat 9.2, 0.1 μM, 24 h): 10.8 ± 1.4%; cellular HDAC activity reduced (class I and II HDAC; 0.1 μM, Jurkat): 88.0 ± 10.9%
CC(=O)O[C@@]12C[C@@H](C)[C@@]3(O)[C@@H](C=C(CO)C[C@]4(O)C(=O)C(C)=C[C@@H]34)[C@@H]1C2(C)C [prostratin, reference compound]	–	–	–	–	–	–	–	–	–	–	–	–	GFP expression induced, % of cells (J-Lat 9.2 cells; J-Lat 9.2, 10 μM, 24 h): 10.7 ± 2.7%
TNFα	–	–	–	–	–	–	–	–	–	–	–	–	GFP expression induced, % of cells (J-Lat 9.2 cells; J-Lat 9.2, 10 ng/mL, 24 h): 10.4 ± 1.7%; GFP-positive cells induced (J-Lat 10.6 cells [2]; J-Lat 10.6, 10 ng/mL, 24 h, LRA only): 80.3 ± 2.6%; p24Gag production induced, % of live-gated cells (OM-10.1 cells; OM-10.1, 1 ng/mL): 90.6 ± 4.0%
